Source: ChEMBL document CHEMBL1135941, “Synthesis and biological activity of the new 5-fluorocytosine derivatives, 5'-deoxy-N-alkyloxycarbonyl-5-fluorocytosine-5'-carboxylic acid” (Bioorg Med Chem Lett, 2002)
Values after ≈ are worked out from the molar mass of the structure shown. Values joined by “and” are separate entries in the source; they are usually repeats but may differ in a detail not shown here. Identical values can stand only once.

Experiments:
SK-MEL-2 = assay: Inhibitory concentration of compound for cytotoxicity against SK-MEL-2 human melanoma cells was determined; assay type: functional, cell-based
Summary of the method: (§1)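 MTT cytotoxicity assay on human cancer cell lines: A549 (lung), SK-OV-3 (ovarian), HCT15 (colon) and SK-MEL-2 (melanoma). Cells were incubated with compound for 3 days before the MTT read-out. Activity is reported as IC50 in μg/mL.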

HCT-15 = assay: Inhibitory concentration of compound for cytotoxicity against HCT15 human colon cells was determined; assay type: functional, cell-based; summary of the method: as §1
A549 = assay: Inhibitory concentration of compound for cytotoxicity against […] human lung cells was determined; assay type: functional, cell-based; summary of the method: as §1
[1] = Toxicity by oral administration of single dose in mice; conditions: mouse, in vivo
SK-OV-3 = assay: Inhibitory concentration of compound for cytotoxicity against SK-OV-3 human ovarian cells was determined; assay type: functional, cell-based; summary of the method: as §1
Mus musculus [2] = assay: In vivo mean survival time of L1210 leukemic BDF1 mice when compound (0.67 mmol/kg/day) was administered orally
Mus musculus [3] = assay: In vivo mean survival time of L1210 leukemic BDF1 mice when compound (0.016 mmol/kg/day) was administered orally
Mus musculus [4] = assay: In vivo mean survival time of L1210 leukemic BDF1 mice when compound (0.0032 mmol/kg/day) was administered orally
[5] = Toxicity by oral administration of single dose in mice for 21 days; conditions: mouse, in vivo, 504 h
Mus musculus [6] = assay: In vivo mean survival time of L1210 leukemic BDF1 mice when compound (0.23 nmol/kg/day) was administered intravenously; assay type: functional
Mus musculus [7] = assay: Percent increase in life span of L1210 leukemic BDF1 mice when compound (0.15 nmol/kg/day) was administered intravenously; assay type: functional

| SMILES | IC50 (SK-MEL-2) [µg/mL] | IC50 (HCT-15) [µg/mL] | IC50 (A549) [µg/mL] | LD50 [1] [mg/kg] | IC50 (SK-OV-3) [µg/mL] | MST (Mus musculus [2]) [days] | MST (Mus musculus [3]) [days] | MST (Mus musculus [4]) [days] | LD50 [5] [mg/kg/day] | MST (Mus musculus [6]) | ILS (Mus musculus [7]) |
| --- | --- | --- | --- | --- | --- | --- | --- | --- | --- | --- | --- |
| C#CCOC(=O)Nc1nc(=O)n(C2O[C@H](C(=O)O)[C@@H](O)[C@H]2O)cc1F (stereo partly specified) | 0.007 (≈ 0.0196 µM) | 0.04 (≈ 0.112 µM) | 0.005 (≈ 0.014 µM) | 12 | 0.005 (≈ 0.014 µM) |  |  |  |  |  |  |
| CCCCCOC(=O)Nc1nc(=O)n(C2O[C@H](C(=O)O)[C@@H](O)[C@H]2O)cc1F (stereo partly specified) | 0.03 (≈ 0.0771 µM) | 0.12 (≈ 0.308 µM) | 0.17 (≈ 0.437 µM) |  | 0.03 (≈ 0.0771 µM) | 11.3 |  |  |  |  |  |
| O=C(Nc1nc(=O)n(C2O[C@H](C(=O)O)[C@@H](O)[C@H]2O)cc1F)Oc1ccccc1 (stereo partly specified) | 0.1 (≈ 0.253 µM) | 0.39 (≈ 0.987 µM) | 0.55 (≈ 1.39 µM) |  | 0.12 (≈ 0.304 µM) |  |  |  |  |  |  |
| O=C(Nc1nc(=O)n(C2O[C@H](C(=O)O)[C@@H](O)[C@H]2O)cc1F)OCc1ccccc1 (stereo partly specified) | 0.1 (≈ 0.244 µM) | 0.17 (≈ 0.415 µM) | 0.37 (≈ 0.904 µM) |  | 0.07 (≈ 0.171 µM) |  |  |  |  |  |  |
| CCOC(=O)Nc1nc(=O)n(C2O[C@H](C(=O)O)[C@@H](O)[C@H]2O)cc1F (stereo partly specified) | 0.16 (≈ 0.461 µM) | 0.47 (≈ 1.35 µM) | 0.49 (≈ 1.41 µM) |  | 0.16 (≈ 0.461 µM) |  |  |  |  |  |  |
| C=CCOC(=O)Nc1nc(=O)n(C2O[C@H](C(=O)O)[C@@H](O)[C@H]2O)cc1F (stereo partly specified) | 0.008 (≈ 0.0223 µM) | 0.032 (≈ 0.0891 µM) | 0.04 (≈ 0.111 µM) | 650 | 0.008 (≈ 0.0223 µM) |  | 24.8 | 22.1 | 22 |  |  |
| O=c1[nH]cc(F)c(=O)[nH]1 [FLUOROURACIL] | 0.63 (≈ 4.84 µM) | 0.11 (≈ 0.846 µM) | 0.26 (≈ 2 µM) |  | 0.03 (≈ 0.231 µM) |  |  |  |  | 16.5 days and 14.3 days | 87.5% and 62.5% |
